From PubChem BioAssay
S100A4 MyoIIA: S100A4-myosin IIA interaction inhibition | P26447 | S100A4/TAMRA-MyoIIA peptide fluorescence polarization | inhibition, % at 10.7 µM | 360,000 tested, 0.14% active | AID 652163;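 active = mean inhibition of at least 70% across replicates, with every replicate also reaching that level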
Target sequence (P26447 whole entry, looked up): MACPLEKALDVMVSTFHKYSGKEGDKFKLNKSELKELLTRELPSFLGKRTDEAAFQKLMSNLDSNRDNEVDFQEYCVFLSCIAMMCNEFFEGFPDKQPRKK
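assay system = human S100A4 monomer with TAMRA-labelled myosin IIA peptide | also added = labelled myosin peptide probe, 5 nM | incubation = 5 min between mix addition and reading | control set = DMSO and TFP controls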
PGC1a acetyl inh: lowers PGC1a acetylation signal in U2OS cells; AlphaScreen anti-acetyl-lysine; with virally co-expressed GCN5 acetyltransferase; inhibition, % at 15.6 µM; 350,000 tested, 0.17% active; AID 651687;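 active = every replicate shows inhibition of at least 40%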;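 note: 0% = neutral control wells and 100% = positive control wells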
SIRT5 inh: sirtuin-5 (human) deacylase inhibition; Q9NXA8; Purified SirT5, succinyl-peptide AMC, trypsin-coupled fluorescence; inhibition, % at 15 µM; 330,000 tested, 1.1% active; in the data active = inhibition above about 15%
Target sequence (Q9NXA8 whole entry, looked up): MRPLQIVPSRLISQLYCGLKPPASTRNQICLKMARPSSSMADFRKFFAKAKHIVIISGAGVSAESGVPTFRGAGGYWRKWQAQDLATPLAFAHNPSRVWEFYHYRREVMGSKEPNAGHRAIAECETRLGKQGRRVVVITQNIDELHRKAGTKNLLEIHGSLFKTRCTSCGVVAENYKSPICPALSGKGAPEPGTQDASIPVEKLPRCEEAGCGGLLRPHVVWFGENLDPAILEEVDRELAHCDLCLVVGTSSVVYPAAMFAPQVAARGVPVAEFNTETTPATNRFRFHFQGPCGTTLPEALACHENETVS
C2C12 statin: protects C2C12 myotubes from simvastatin toxicity. ATP luminescence, 48 h; scaled: DMSO 0, geranylgeraniol control 100. rescue of ATP level, % at 7.49 µM. 330,000 tested, 0.78% active. AID 602340;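 active = mean ATP rescue above about 67%, or every replicate alone reaching that limit, limit read from the data, passing the limit was not always enough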;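 note: myotubes were challenged with 10 µM simvastatin during compound exposure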
Cneo AK release: Cryptococcus neoformans lysis via adenylate kinase release; C. neoformans lysis, adenylate kinase release luminescence, 4 h; normalised: neutral wells 0, clomiphene wells 100; lysis activity, % at 15 µM; AID 651654; 360,000 tested, 0.2% active;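 active = mean lysis activity across replicates of at least 80%, whatever share of replicates individually reach that level; inactive = mean lysis activity below 80%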
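Assay system: log-phase C. neoformans yeast / Quantity: yeast cell density of 5 × 10^6 cells/mL / Medium: fresh YPD growth medium / Compound: single dose / Timing: static 4 h at 37 °C with compound, 1 h detection / Measured by: adenylate kinase release luminescence / Read-out: lysis from increased AK signal / Benchmarks: Clomiphene as positive lysis control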
Ecoli rRNA inh: inhibits bacterial ribosomal RNA function over humanized ribosomes; E. coli WT GFP vs humanized-ribosome RFP mutants, fluorescence, 24 h; active compounds read low; DMSO median 0, no signal -100; GFP signal change (wild-type ribosome), % (concentration not given with the values); 350,000 tested, 1.6% active; AID 720706;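 active = significant combined selectivity score with lowered wild-type GFP, culture density cut under 30%, mutant RFP and density less affected; inactive = any of these conditions unmet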
The depositor's hits bear a star; . = no result given. Sampled rows, rich in hits. Any-hit rate of the full collection: about 3%.

SMILES	S100A4 MyoIIA	PGC1a acetyl inh	SIRT5 inh	C2C12 statin	Cneo AK release	Ecoli rRNA inh
CC(C)(C)c1ccc(C(=O)Nc2ccc(C(=O)NCc3cccnc3)cc2)cc1	-6	-101	1	-55	0	-4
COc1ccc2c3c([nH]c2c1)[C@H](CO)N(C(=O)C1CCOCC1)CC31CCN(S(C)(=O)=O)CC1	-8	-8	.	.	.	0
N=c1sccn1CC(=O)Nc1ccccc1Sc1ccccc1	-1	73*	-1	-5	.	10
CCC1CCCCN1CCCNC(=O)Cn1cnc2sc(C)c(S(=O)(=O)N3CCC(C)CC3)c2c1=O (stereo not drawn)	5	.	17*	-6	-3	6
CCOC(=O)[C@]12CCCC=C1N(Cc1ccccc1)C(=O)[C@H](CC(=O)NCCc1ccccc1OC)C2	-1	.	-3	.	.	-21*
COc1ccccc1-[n+]1c(C)cc(/C=C2\Sc3ccccc3N2C)cc1C	-4	9	9	-155	-4	-17
Cc1ccc(C(=O)OCc2nc3ccsc3c(=O)[nH]2)o1	0	.	-7	3	1	6
C[C@@H]1CCCCO[C@@H](CN(C)C(=O)Cc2ccccc2)[C@H](C)CN([C@@H](C)CO)C(=O)c2cc(NS(=O)(=O)c3cn(C)cn3)ccc2O1	-3	-6	7	63	-1	1
O=C(CNC(=O)c1ccc(Cl)cc1Cl)OCc1cn2cc(Br)ccc2n1	74*	-6	1	3	-2	0
C[C@H](CO)N1C[C@H](C)[C@H](CN(C)CC2CC2)Oc2c(NS(=O)(=O)c3ccc(Cl)cc3)cccc2C1=O	2	3	1	-21	-1	-1
CN(c1ccccc1)S(=O)(=O)c1ccccc1Br	-1	-6	-5	4	1	-38*
Cc1cc(/C=C2\C(=N)N3N=C(C(C)C)SC3=NC2=O)c(C)n1Cc1ccccc1	0	49*	-1	-1	-9	-15
CCn1ccnc1CN(C)C(=O)CC1C(=O)NCCN1Cc1c(F)cccc1Cl (stereo not drawn)	-1	-6	19*	21	3	14
NC(=O)c1snnc1-c1ccccc1	-12	3	-2	1	-4	-1
CCCc1nc(Cl)c(C#N)c2c1CCCC2	2	.	112*	.	.	-19
Cc1nc(N)sc1-c1csc(Nc2cccc(C(=O)O)c2)n1	-13	-8	27*	-9	-2	12
CN1CCN(C(=O)C[C@H]2CC[C@@H](NC(=O)Nc3ccccc3F)[C@@H](CO)O2)CC1	-4	8	-2	-1	-2	-3
O=C(C[C@@H]1C[C@@H]2c3cc(NC(=O)C4CCOCC4)ccc3O[C@@H]2[C@H](CO)O1)NCCN1CCCCC1	-14	3	-3	6	59	1
CC(C)[C@H]1C(=O)N[C@@H](c2ccccc2)CC=CC[C@H](C)Oc2ccccc2C(=O)N1C (mixture of isomers)	.	.	.	.	.	-9
Fc1ccc(CO/N=C/C2=C(Cl)c3ccccc3CC2)cc1	.	79*	.	.	.	.
Cc1cc(C(=O)CSc2nnnn2-c2ccc(O)cc2)c(C)n1C	-3	-31	3	11	.	-26*
O=C(C[C@@H]1C[C@H]2c3cc(NS(=O)(=O)c4ccc(F)cc4)ccc3O[C@H]2[C@@H](CO)O1)NCc1ccc(-c2ccccc2)cc1	-7	-8	16*	-86	5	-8
Cn1cc(/C=C2\SC(=O)N(c3ccc(O)cc3)C2=O)c2ccccc21	3	5	-1	.	-2	-35*
COc1ccccc1-c1ccc2c(c1)O[C@H](CN(C)C(C)=O)[C@H](C)CN([C@H](C)CO)S2(=O)=O	0	-2	-10	-3	-2	-6
C[C@H]1CN([C@@H](C)CO)S(=O)(=O)c2ccc(C#CC3CC3)cc2O[C@H]1CN(C)CC1CCOCC1	-2	-8	-1	8	-1	2
SMILES	S100A4 MyoIIA	PGC1a acetyl inh	SIRT5 inh	C2C12 statin	Cneo AK release	Ecoli rRNA inh
N#C/C(=C\c1cccc(Oc2ccccc2)c1)C(=O)N1CCOCC1	0	1	-2	0	2	-25*
CCC(C)NC(=O)C(CCSC)NC(=O)c1ccccc1 (stereo not drawn)	.	4	.	.	.	.
CC(=O)Nc1ccc(C=NNc2ccc([N+](=O)[O-])cc2S(=O)(=O)Nc2ccccc2C(=O)O)cc1	-2	.	26*	-1	-2	-6
COc1ccc2c3c(n(C)c2c1)[C@H](CO)N(C(=O)Nc1ccc(F)cc1)CC31CCN(C(=O)Nc2ccc(F)cc2F)CC1	.	-1	.	.	.	4
Cc1noc(C)c1COC(=O)C(c1ccccc1)c1ccccc1	-9	.	16*	.	.	-28
Cc1sc2nc(N3CCOCC3)[nH]c(=O)c2c1-c1ccccc1	-5	.	31*	.	.	3
Cc1cnc(C(=O)OCC(=O)Nc2cccc(S(=O)(=O)N3CCCCC3)c2)cn1	5	.	28*	.	.	1
COc1ccc(NC(=O)N(C)C[C@@H]2Oc3cc(C#CCN(C)C)ccc3S(=O)(=O)N([C@H](C)CO)C[C@@H]2C)cc1	-10	-5	0	-33	-2	4
COc1cc(C)ccc1OCCCOc1cc(C)ccc1Cl	.	-13	.	156*	-2	.
